Source: ChEMBL document CHEMBL3286396, “Discovery and Synthesis of C-Nucleosides as Potential New Anti-HCV Agents” (ACS Med Chem Lett, 2014)
pEC50, pIC50: −log10 of the molar value.

Assays:
[1] = Inhibition of N-terminal His6-tagged Hepatitis C virus genotype 1b isolate Con1 NS5B RNA-dependent RNA polymerase activity by plate reader analysis
[2] = Cytotoxicity against human HuH7 cells by MTT assay; type: cell-based, Huh-7
In short: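 Huh-7-derived HCV replicon cell lines were used, with MTT as the vital dye read-out.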

Hepatitis C virus [3] = assay: Antiviral activity against Hepatitis C virus assessed as inhibition of subgenomic replicon RNA replication; type: functional, organism-based, Hepacivirus hominis
[4] = Inhibition of Hepatitis C virus NS5B RNA-dependent RNA polymerase activity; design: species or system Hepacivirus hominis
Hepatitis C virus [5] = assay: Antiviral activity against Hepatitis C virus genotype 1b infected in human HuH7 cells assessed as inhibition of subgenomic replicon RNA replication after 72 hrs by luciferase reporter assay; type: functional, cell-based, Hepacivirus hominis; settings: Huh-7, 72 h
[6] = target: T1, DNA polymerase subunit gamma-1 (Homo sapiens, UniProt P54098); assay: Inhibition of human DNA polymerase gamma
T1 sequence (P54098 whole entry): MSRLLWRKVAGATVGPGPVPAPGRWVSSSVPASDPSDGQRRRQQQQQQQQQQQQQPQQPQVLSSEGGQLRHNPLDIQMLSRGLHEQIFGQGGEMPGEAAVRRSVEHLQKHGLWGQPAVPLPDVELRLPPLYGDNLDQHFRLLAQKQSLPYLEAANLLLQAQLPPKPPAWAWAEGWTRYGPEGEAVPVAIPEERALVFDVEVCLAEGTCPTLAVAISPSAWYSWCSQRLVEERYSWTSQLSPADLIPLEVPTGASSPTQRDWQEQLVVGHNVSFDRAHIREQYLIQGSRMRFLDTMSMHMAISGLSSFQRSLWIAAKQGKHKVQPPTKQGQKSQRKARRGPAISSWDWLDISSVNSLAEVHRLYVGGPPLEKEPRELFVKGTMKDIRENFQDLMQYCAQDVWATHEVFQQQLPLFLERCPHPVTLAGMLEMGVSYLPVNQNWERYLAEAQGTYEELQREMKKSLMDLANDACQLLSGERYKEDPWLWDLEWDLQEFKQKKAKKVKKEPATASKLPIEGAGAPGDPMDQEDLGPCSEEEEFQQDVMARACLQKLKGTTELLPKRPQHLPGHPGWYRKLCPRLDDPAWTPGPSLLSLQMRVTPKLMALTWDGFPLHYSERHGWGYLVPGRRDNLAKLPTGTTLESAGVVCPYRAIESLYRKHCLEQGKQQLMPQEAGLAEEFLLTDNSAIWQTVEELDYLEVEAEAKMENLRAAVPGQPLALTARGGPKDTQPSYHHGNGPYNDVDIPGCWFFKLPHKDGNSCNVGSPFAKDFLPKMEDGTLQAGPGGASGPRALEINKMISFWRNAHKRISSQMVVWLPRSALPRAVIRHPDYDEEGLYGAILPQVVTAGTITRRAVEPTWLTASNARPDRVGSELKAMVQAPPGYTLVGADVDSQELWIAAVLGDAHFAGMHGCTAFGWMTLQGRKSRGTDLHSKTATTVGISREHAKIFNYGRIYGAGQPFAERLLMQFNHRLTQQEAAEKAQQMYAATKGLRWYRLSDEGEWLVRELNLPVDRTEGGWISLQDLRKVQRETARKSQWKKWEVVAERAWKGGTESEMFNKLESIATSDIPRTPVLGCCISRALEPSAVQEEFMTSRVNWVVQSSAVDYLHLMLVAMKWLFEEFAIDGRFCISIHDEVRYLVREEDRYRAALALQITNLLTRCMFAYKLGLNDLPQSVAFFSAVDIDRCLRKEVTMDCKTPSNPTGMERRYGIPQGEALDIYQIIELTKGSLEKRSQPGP
In short: (§1)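 The nucleoside was tested in its triphosphate form against human DNA polymerases α, β and γ.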

DNA polymerase beta = DNA polymerase beta (Homo sapiens, UniProt P06746); assay: Inhibition of human DNA polymerase beta; in short: as §1
[7] = target: T2, DNA polymerase alpha catalytic subunit (Homo sapiens, UniProt P09884); assay: Inhibition of human DNA polymerase alpha; in short: as §1
T2 sequence (P09884 whole entry): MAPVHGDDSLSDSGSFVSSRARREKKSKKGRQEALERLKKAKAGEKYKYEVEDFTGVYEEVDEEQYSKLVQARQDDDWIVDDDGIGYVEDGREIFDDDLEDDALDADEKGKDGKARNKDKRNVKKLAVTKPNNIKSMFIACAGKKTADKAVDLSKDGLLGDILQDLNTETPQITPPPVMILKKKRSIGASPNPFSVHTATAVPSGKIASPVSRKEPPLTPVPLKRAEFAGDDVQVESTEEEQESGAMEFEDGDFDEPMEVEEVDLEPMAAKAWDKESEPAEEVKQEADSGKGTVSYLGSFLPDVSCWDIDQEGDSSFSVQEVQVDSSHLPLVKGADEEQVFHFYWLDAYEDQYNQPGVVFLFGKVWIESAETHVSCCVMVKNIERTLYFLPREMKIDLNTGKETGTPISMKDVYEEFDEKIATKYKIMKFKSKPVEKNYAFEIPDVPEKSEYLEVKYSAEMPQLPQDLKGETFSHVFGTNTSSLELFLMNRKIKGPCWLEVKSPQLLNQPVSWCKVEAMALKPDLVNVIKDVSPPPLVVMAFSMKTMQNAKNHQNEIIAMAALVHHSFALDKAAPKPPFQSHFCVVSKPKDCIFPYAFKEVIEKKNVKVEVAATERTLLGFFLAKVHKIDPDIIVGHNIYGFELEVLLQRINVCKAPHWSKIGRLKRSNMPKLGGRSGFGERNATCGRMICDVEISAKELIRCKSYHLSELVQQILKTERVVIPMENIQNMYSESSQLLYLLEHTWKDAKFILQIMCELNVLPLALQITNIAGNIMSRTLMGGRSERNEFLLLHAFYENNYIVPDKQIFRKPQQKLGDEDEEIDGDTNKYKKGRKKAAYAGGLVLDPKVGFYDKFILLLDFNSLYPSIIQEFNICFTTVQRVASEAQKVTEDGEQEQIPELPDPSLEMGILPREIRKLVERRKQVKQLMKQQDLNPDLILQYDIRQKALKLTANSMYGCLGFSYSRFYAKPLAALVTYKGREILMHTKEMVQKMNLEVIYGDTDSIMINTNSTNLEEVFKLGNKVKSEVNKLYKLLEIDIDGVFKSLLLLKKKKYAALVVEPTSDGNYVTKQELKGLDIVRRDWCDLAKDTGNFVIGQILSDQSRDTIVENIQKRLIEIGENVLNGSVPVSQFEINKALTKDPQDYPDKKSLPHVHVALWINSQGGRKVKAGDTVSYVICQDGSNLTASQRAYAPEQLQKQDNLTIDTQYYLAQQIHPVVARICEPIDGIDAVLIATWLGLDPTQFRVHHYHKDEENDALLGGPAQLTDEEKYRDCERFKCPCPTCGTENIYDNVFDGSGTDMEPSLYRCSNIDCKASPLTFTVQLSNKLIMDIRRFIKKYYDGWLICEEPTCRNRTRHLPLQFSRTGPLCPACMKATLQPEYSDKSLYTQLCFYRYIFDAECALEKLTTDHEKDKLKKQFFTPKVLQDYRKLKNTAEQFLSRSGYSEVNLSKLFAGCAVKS

| pIC50 [6] | pIC50 (DNA polymerase beta) | pIC50 [7] | SMILES | pIC50 [1] | CC50 [2] | pEC50 (Hepatitis C virus [3]) | pIC50 [4] | pEC50 (Hepatitis C virus [5]) |
| --- | --- | --- | --- | --- | --- | --- | --- | --- |
|  |  |  | C[C@@]1(O)[C@H](O)[C@@H](CO)O[C@H]1n1ccc2c(N)ncnc21 [BETA-2'-C-METHYL-7-DEAZA-ADENOSINE] | 6.70 | > 100000 nM | 6.52 | 7.15 | 6.70 |
| < 4.00 | < 4.00 | < 4.00 | C[C@@]1(O)[C@H](O)[C@@H](COP(=O)(O)OP(=O)(O)OP(=O)(O)O)O[C@H]1c1ccc2c(N)ncnn12 |  |  |  |  |  |
